Assay results: ChEMBL document CHEMBL1153905, “Functionalized 3-benzylidene-indolin-2-ones: inducers of NAD(P)H-quinone oxidoreductase 1 (NQO1) with antiproliferative activity” (Bioorg Med Chem, 2009)

Experiments:
[1] = Antiproliferative activity against human CCL186 cells after 72 hrs by MTT assay; format: cell-based; conditions: CCL186, 72 h
In short: (§1)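 Cells seeded at 10,000 (MCF7), 4000 (HCT116) or 5000 (CCL186) per well and grown 24 h; MCF7 and CCL186 in EMEM with pyruvate, glutamine, 10% FBS; HCT116 in McCoy's 5A with 10% FBS. Compounds from DMSO stocks (≤1% DMSO final), 72 h exposure; MTT 0.5 mg/ml for 3 h, formazan in DMSO read at 590 nm. IC50 from sigmoidal survival curve, three separate occasions.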

MCF7 [2] = experiment: Antiproliferative activity against human MCF7 cells after 72 hrs by MTT assay; format: functional, cell-based; conditions: MCF7, 72 h; in short: as §1
HCT-116 [3] = experiment: Cell cycle arrest in human HCT116 cells released from G2 block assessed as accumulation at G1 phase at 15 uM after 24 hrs by flow cytometry; format: functional
HCT-116 [4] = experiment: Cell cycle arrest in human HCT116 cells released from G2 block assessed as accumulation at S phase at 15 uM after 24 hrs by flow cytometry; format: functional
[5] = Cytotoxicity against mouse Hepa-1c1c7 cells after 48 hrs by MTT assay; format: cell-based; conditions: hepa-1c1c7, 48 h
In short: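 Murine hepatoma cells in α-MEM with 10% heat- and charcoal-treated fetal calf serum, passages 6–17; MTT read-out as for the cancer lines but with 48 h compound exposure. Highest concentration tested 25 µM. IC50 from survival-versus-concentration curve; mean and SD, n = 3.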

HCT-116 [6] = experiment: Cell cycle arrest in human HCT116 cells released from G2 block assessed as accumulation at G2/M phase at 15 uM after 24 hrs by flow cytometry; format: functional
CYP1A1 [7] = target: T1, CYP1A1 (Mus musculus, UniProt P00184); experiment: Induction of CYP1A1 activity in mouse Hepa-1c1c7 cells assessed as induction ratio at 0.05 uM after 48 hrs by EROD assay relative to control; format: ADME, cell-based
T1 sequence (P00184 whole entry): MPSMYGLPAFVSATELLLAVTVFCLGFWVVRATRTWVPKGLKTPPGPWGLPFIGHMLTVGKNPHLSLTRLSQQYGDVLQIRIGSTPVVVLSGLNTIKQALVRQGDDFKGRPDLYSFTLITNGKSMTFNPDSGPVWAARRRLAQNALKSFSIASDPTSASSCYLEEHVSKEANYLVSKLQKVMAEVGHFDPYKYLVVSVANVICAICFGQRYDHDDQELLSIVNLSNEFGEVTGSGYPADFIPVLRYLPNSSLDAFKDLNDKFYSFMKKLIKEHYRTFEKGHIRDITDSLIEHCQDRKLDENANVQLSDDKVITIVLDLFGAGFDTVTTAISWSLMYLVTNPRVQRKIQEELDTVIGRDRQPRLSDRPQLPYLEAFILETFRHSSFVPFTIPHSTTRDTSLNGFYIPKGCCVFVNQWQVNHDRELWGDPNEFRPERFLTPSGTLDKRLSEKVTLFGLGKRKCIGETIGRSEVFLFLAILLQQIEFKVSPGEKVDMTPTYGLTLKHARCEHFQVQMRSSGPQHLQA
In short: (§2)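 About 10,000 Hepa1c1c7 cells/well cultured 24 h, then compound (0.5% DMSO final) for 48 h, at roughly 4 × the concentration doubling NQO1 activity. After PBS wash, cells given 5 µM 7-ethoxyresorufin plus 2 mM salicylamide, 37 °C, 40 min; resorufin fluorescence ex 530/em 590 nm, corrected for compound fluorescence. Ratio = (treated − blank)/(DMSO control − blank); mean ± SD, n = 3.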

[8] = Selectivity ratio of IC50 for human CCL186 cells to IC50 for human HCT116 cells; format: ADME, cell-based, HCT-116; conditions: CCL186 cells and HCT116 cells, read-out: Ratio IC50
In short: (§3)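 MTT assay. MCF7 and CCL186 cells were grown in EMEM/10% FBS, HCT116 in McCoy's 5A/10% FBS. Seeding was 10,000 (MCF7), 4000 (HCT116) and 5000 (CCL186) cells per well, 24 h. Compound exposure was 72 h, DMSO ≤1% final. MTT 0.5 mg/ml for 3 h, formazan dissolved in DMSO, A590. IC50 came from sigmoidal survival curves, with 3 separate occasions per concentration. Ratio = IC50 CCL186 / IC50 of the cancer line.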

[9] = target: NAD(P)H dehydrogenase [quinone] 1 (Mus musculus) (UniProt Q64669); experiment: Induction of NQO1 activity in mouse Hepa-1c1c7 cells assessed as induction ratio at 0.05 uM after 48 hrs by MTT assay relative to control; format: cell-based
In short: (§4)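 Hepa1c1c7 cells, 10,000 per well, 24 h, were then treated 48 h (DMSO ≤0.5%). Digitonin/EDTA lysates were assayed for menadione-dependent MTT-formazan formation using a G6P/G6PDH NADPH-generating mix with FAD at pH 7.4. The reaction ran 5 min, was stopped with dicoumarol, and read at A590. Degree of induction = (A test − blank)/(A control − blank). Ratios were read off the induction–concentration plot at the EROD test concentration.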

MCF7 [10] = experiment: Selectivity ratio of IC50 for human CCL186 cells to IC50 for human MCF7 cells; in short: as §3
HCT-116 [11] = experiment: Cell cycle arrest in human HCT116 cells released from G1 block assessed as accumulation at S phase at 15 uM after 24 hrs by flow cytometry; format: functional
HCT-116 [12] = experiment: Cell cycle arrest in human HCT116 cells released from G1 block assessed as accumulation at G2/M phase at 15 uM after 24 hrs by flow cytometry; format: functional
HCT-116 [13] = experiment: Cell cycle arrest in human HCT116 cells released from G1 block assessed as accumulation at sub G1 phase at 15 uM after 24 hrs by flow cytometry; format: functional
HCT-116 [14] = experiment: Antiproliferative activity against human HCT116 cells after 72 hrs by MTT assay; format: functional, cell-based; conditions: HCT-116, 72 h; in short: as §1
HCT-116 [15] = experiment: Cell cycle arrest in human HCT116 cells released from G2 block assessed as accumulation at sub G1 phase at 15 uM after 24 hrs by flow cytometry; format: functional
HCT-116 [16] = experiment: Cell cycle arrest in human HCT116 cells released from G1 block assessed as accumulation at G1 phase at 15 uM after 24 hrs by flow cytometry; format: functional
[17] = target: NAD(P)H dehydrogenase [quinone] 1 (Mus musculus) (UniProt Q64669); experiment: Induction of NQO1 activity in mouse Hepa-1c1c7 cells assessed as induction ratio at 5 nM after 48 hrs by MTT assay relative to control; format: cell-based; in short: as §4
CYP1A1 [18] = target: T1, CYP1A1; experiment: Induction of CYP1A1 activity in mouse Hepa-1c1c7 cells assessed as induction ratio at 5 nM after 48 hrs by EROD assay relative to control; format: ADME, cell-based
In short: (§5)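 Hepa1c1c7 cells were seeded at 10,000 per well and grown 24 h. They were then exposed 48 h to compound (final DMSO 0.5% v/v) at about 4 × the NQO1 CD. After a PBS wash, cells got 5 µM 7-ethoxyresorufin plus 2 mM salicylamide in medium, 37 °C, 40 min. Resorufin was read at ex 530/em 590 nm, corrected for compound fluorescence. Ratio = (F treated − blank)/(F DMSO control − blank); mean ± SD, n = 3.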

[19] = Ratio of induction of NQO1 activity to induction of CYP1 activity in mouse Hepa-1c1c7 cells at 5 nM after 48 hrs
CYP1A1 [20] = target: T1, CYP1A1; experiment: Induction of CYP1A1 activity in mouse Hepa-1c1c7 cells assessed as induction ratio at 1 uM after 48 hrs by EROD assay relative to control; format: ADME, cell-based; in short: as §2
[21] = target: NAD(P)H dehydrogenase [quinone] 1 (Mus musculus) (UniProt Q64669); experiment: Induction of NQO1 activity in mouse Hepa-1c1c7 cells assessed as induction ratio at 1 uM after 48 hrs by MTT assay relative to control; format: cell-based; in short: as §4
CYP1A1 [22] = target: T1, CYP1A1; experiment: Induction of CYP1A1 activity in mouse Hepa-1c1c7 cells assessed as induction ratio at 7.5 uM after 48 hrs by EROD assay relative to control; format: ADME, cell-based; in short: as §5
[23] = target: NAD(P)H dehydrogenase [quinone] 1 (Mus musculus) (UniProt Q64669); experiment: Induction of NQO1 activity in mouse Hepa-1c1c7 cells assessed as induction ratio at 7.5 uM after 48 hrs by MTT assay relative to control; format: cell-based; in short: as §4
[24] = target: NAD(P)H dehydrogenase [quinone] 1 (Mus musculus) (UniProt Q64669); experiment: Induction of NQO1 activity in mouse Hepa-1c1c7 cells assessed as drug level required to double basal enzyme activity after 48 hrs by MTT assay; format: cell-based
In short: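 Hepa1c1c7 cells were grown in α-MEM with charcoal-treated FCS, 10,000 per well, 24 h. Compound was given 48 h (DMSO ≤0.5%) over a 10–100-fold range below cytotoxic levels, up to 25 µM. Cells were lysed with digitonin/EDTA. NQO1 was assayed by menadione-driven MTT reduction (G6P/G6PDH/NADP, FAD, Tris pH 7.4), quenched with dicoumarol, A590. CD is the concentration doubling basal activity, taken from the induction–concentration plot; mean ± SD, n = 3.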

CYP1A1 [25] = target: T1, CYP1A1; experiment: Induction of CYP1A1 activity in mouse Hepa-1c1c7 cells assessed as induction ratio at 10 uM after 48 hrs by EROD assay relative to control; format: ADME, cell-based; in short: as §2
[26] = target: NAD(P)H dehydrogenase [quinone] 1 (Mus musculus) (UniProt Q64669); experiment: Induction of NQO1 activity in mouse Hepa-1c1c7 cells assessed as induction ratio at 10 uM after 48 hrs by MTT assay relative to control; format: cell-based; in short: as §4
[27] = target: NAD(P)H dehydrogenase [quinone] 1 (Mus musculus) (UniProt Q64669); experiment: Induction of NQO1 activity in mouse Hepa-1c1c7 cells assessed as induction ratio at 0.1 uM after 48 hrs by MTT assay relative to control; format: cell-based; in short: as §4
CYP1A1 [28] = target: T1, CYP1A1; experiment: Induction of CYP1A1 activity in mouse Hepa-1c1c7 cells assessed as induction ratio at 0.1 uM after 48 hrs by EROD assay relative to control; format: ADME, cell-based; in short: as §2

NAD(P)H dehydrogenase [quinone] 1 (Mus musculus), sequence (Q64669 whole entry): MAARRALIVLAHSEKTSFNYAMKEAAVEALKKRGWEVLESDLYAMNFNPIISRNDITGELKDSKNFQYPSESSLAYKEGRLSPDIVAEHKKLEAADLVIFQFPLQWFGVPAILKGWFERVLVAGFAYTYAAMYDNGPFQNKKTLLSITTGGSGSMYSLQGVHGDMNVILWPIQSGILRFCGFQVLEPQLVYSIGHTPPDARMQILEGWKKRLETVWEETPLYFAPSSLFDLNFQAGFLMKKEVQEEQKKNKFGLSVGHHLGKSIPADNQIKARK

## O=C1Nc2cc(F)ccc2/C1=C\c1cccc(C(F)(F)F)c1
[1]
  IC50: 7.5 µM
MCF7 [2]
  IC50: 8.9 µM
HCT-116 [3]
  Activity: 64.15%
HCT-116 [4]
  Activity: 8.82%
[5]
  IC50: 2.2 µM
HCT-116 [6]
  Activity: 25%
CYP1A1 [7]
  fold induction at 48 h, 0.05 µM: 1.23
[8]
  selectivity ratio: 0.8
[9]
  Ratio: 3.31
MCF7 [10]
  Ratio IC50: 0.9
HCT-116 [11]
  Activity: 8.04%
HCT-116 [12]
  Activity: 14.58%
HCT-116 [13]
  Activity: 12.68%
HCT-116 [14]
  IC50: 8.4 µM
HCT-116 [15]
  Activity: 2.49%
HCT-116 [16]
  Activity: 64.93%

## O=C1Nc2ccccc2/C1=C1\C(=O)Nc2cc(F)ccc21
[17]
  Ratio: 2.56
[5]
  IC50: > 25 µM
CYP1A1 [18]
  fold induction at 48 h, 0.005 µM: 2.75
[19]
  Ratio: 0.93

## COc1ccc2c(c1)NC(=O)/C2=C/c1ccc(OC)c(O)c1
[1]
  IC50: 11.3 µM
MCF7 [2]
  IC50: 7.8 µM
CYP1A1 [20]
  fold induction at 48 h, 1 µM: 1.05
[21]
  Ratio: 4.34
HCT-116 [3]
  Activity: 26.01%
HCT-116 [4]
  Activity: 15.36%
[5]
  IC50: 9.8 µM
HCT-116 [6]
  Activity: 43.57%
[8]
  selectivity ratio: 1.4
MCF7 [10]
  Ratio IC50: 3.1
HCT-116 [11]
  Activity: 21.13%
HCT-116 [12]
  Activity: 56.49%
HCT-116 [13]
  Activity: 5.26%
HCT-116 [14]
  IC50: 3.7 µM
HCT-116 [15]
  Activity: 15.54%
HCT-116 [16]
  Activity: 17.49%

## O=C1Nc2cc(C(F)(F)F)ccc2/C1=C1\C(=O)Nc2ccc(F)cc21
[17]
  Ratio: 3.09
[5]
  IC50: > 25 µM
CYP1A1 [18]
  fold induction at 48 h, 0.005 µM: 3.72
[19]
  Ratio: 0.83

## O=C1Nc2ccccc2/C1=C\c1cccc(Oc2ccccc2)c1
[1]
  IC50: 12.7 µM
MCF7 [2]
  IC50: 8.2 µM
CYP1A1 [22]
  fold induction at 48 h, 7.5 µM: 1.08
HCT-116 [3]
  Activity: 63.51%
HCT-116 [4]
  Activity: 13.1%
[5]
  IC50: 10.8 µM
HCT-116 [6]
  Activity: 21.09%
[8]
  selectivity ratio: 1.5
MCF7 [10]
  Ratio IC50: 3.4
[23]
  Ratio: 3.34
HCT-116 [11]
  Activity: 21.83%
HCT-116 [12]
  Activity: 18.98%
HCT-116 [13]
  Activity: 3.62%
HCT-116 [14]
  IC50: 3.7 µM
HCT-116 [15]
  Activity: 2.16%
HCT-116 [16]
  Activity: 55.93%

## C[S+]([O-])CCCCN=C=S (centres undefined) [SULFORAPHANE]
CYP1A1 [20]
  fold induction at 48 h, 1 µM: 0.92
[21]
  Ratio: 3.89
[24]
  CD: 0.26 µM

## O=C1Nc2ccccc2/C1=C1\C(=O)Nc2cc(C(F)(F)F)ccc21
[17]
  Ratio: 2.99
[5]
  IC50: > 25 µM
CYP1A1 [18]
  fold induction at 48 h, 0.005 µM: 3.01
[19]
  Ratio: 0.99

## O=C1Nc2ccccc2/C1=C\c1ccc(Cl)cc1Cl
[5]
  IC50: 10.6 µM
CYP1A1 [25]
  fold induction at 48 h, 10 µM: 1.21
[26]
  Ratio: 4.24

## O=C1Nc2ccccc2/C1=C\c1ccc(C(F)(F)F)cc1
[27]
  Ratio: 2.74
[5]
  IC50: 12 µM
CYP1A1 [28]
  fold induction at 48 h, 0.1 µM: 1.22
